Key:
Assay type in all cases: functional
[1] = system: SK-OV-3; assay: Cytotoxicity against human SKOV3 cells after 48 hrs by SRB assay; conditions: SK-OV-3, 48 h
Procedure, shortened: (§1)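 Second-stage NCI-60 panel run by the NCI Developmental Therapeutics Program, covering nine tumour subpanels. Five concentrations were tested: 0.01, 0.1, 1, 10 and 100 μM. Percentage growth at each level was plotted against log10 drug concentration. GI50, TGI and LC50 were read from these dose-response curves. Subpanel MID values were divided into the full-panel MID to give selectivity ratios.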

[2] = system: NCI-H460; assay: Cytotoxicity against human NCI-H460 cells after 48 hrs by SRB assay; conditions: NCI-H460, 48 h; procedure, shortened: as §1
[3] = system: OVCAR-8; assay: Cytotoxicity against human OVCAR8 cells after 48 hrs by SRB assay; conditions: OVCAR-8, 48 h; for CC50: read-out: LC50 (the source's name); procedure, shortened: as §1
[4] = system: A549; assay: Cytotoxicity against human A549 cells after 48 hrs by SRB assay; conditions: A549, 48 h
Procedure, shortened: (§2)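 NCI-60 human tumour cell panel screen, second stage, run by the NCI Developmental Therapeutics Program. Compounds were tested at five concentrations (0.01, 0.1, 1, 10 and 100 μM). Percentage growth was plotted against log10 concentration for each cell line. GI50, TGI and LC50 were taken from these dose-response curves.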

[5] = system: K562; assay: Cytotoxicity against human K562 cells after 48 hrs by SRB assay; conditions: K562, 48 h; procedure, shortened: as §2
[6] = system: IGROV-1; assay: Cytotoxicity against human IGROV1 cells after 48 hrs by SRB assay; conditions: IGROV-1, 48 h; procedure, shortened: as §2
[7] = system: UO-31; assay: Cytotoxicity against human UO31 cells after 48 hrs by SRB assay; conditions: UO-31, 48 h
Procedure, shortened: (§3)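 NCI-60 five-dose study run by NCI DTP at 0.01, 0.1, 1, 10 and 100 µM. Percentage growth at each level was plotted against log10 concentration for each line, and GI50, TGI and LC50 were read from the dose-response curves.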

[8] = system: SN12C; assay: Cytotoxicity against human SN12C cells after 48 hrs by SRB assay; conditions: for CC50: read-out: LC50 (the source's name); procedure, shortened: as §1
[9] = system: 786-0; assay: Cytotoxicity against human 786-0 cells after 48 hrs by SRB assay; conditions: 786-0, 48 h; procedure, shortened: as §2
[10] = system: NCI/ADR-RES; assay: Cytotoxicity against human NCI/ADR-RES cells after 48 hrs by SRB assay; procedure, shortened: as §1
[11] = system: MCF7; assay: Cytotoxicity against human MCF7 cells after 48 hrs by SRB assay; conditions: MCF7, 48 h; procedure, shortened: as §2
[12] = system: SR; assay: Cytotoxicity against human SR cells after 48 hrs by SRB assay; procedure, shortened: as §3
[13] = Cytotoxicity against human non-small cell lung cancer cells assessed as growth inhibition after 48 hrs by SRB assay; conditions: Cancer cell lines
Procedure, shortened: (§4)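 Values come from the NCI-60 five-dose panel (0.01–100 µM). The subpanel MID is the mean GI50 over the lines of that tumour subpanel. The selectivity ratio is the full-panel MID divided by the subpanel MID; 3–6 is rated moderate and >6 high.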

[14] = system: Malme-3M; assay: Cytotoxicity against human MALME-3M cells after 48 hrs by SRB assay; procedure, shortened: as §2
[15] = system: HT-29; assay: Cytotoxicity against human HT-29 cells after 48 hrs by SRB assay; conditions: HT-29, 48 h; procedure, shortened: as §2
[16] = system: SF-539; assay: Cytotoxicity against human SF539 cells after 48 hrs by SRB assay; conditions: SF-539, 48 h; procedure, shortened: as §1
[17] = system: ACHN; assay: Cytotoxicity against human ACHN cells after 48 hrs by SRB assay; procedure, shortened: as §2
[18] = Cytotoxicity against human melanoma cells assessed as growth inhibition after 48 hrs by SRB assay; conditions: Melanoma cell; procedure, shortened: as §4
[19] = Cytotoxicity against human breast cancer cells assessed as growth inhibition after 48 hrs by SRB assay; conditions: Cancer cell lines; procedure, shortened: as §4
[20] = system: KM12; assay: Cytotoxicity against human KM12 cells after 48 hrs by SRB assay; conditions: KM12, 48 h; procedure, shortened: as §2
[21] = system: MOLT-4; assay: Cytotoxicity against human MOLT4 cells after 48 hrs by SRB assay; conditions: MOLT-4, 48 h; procedure, shortened: as §1
[22] = Cytotoxicity against human Hs578T cells after 48 hrs by SRB assay; conditions: Hs-578T; procedure, shortened: as §2
[23] = system: SF-295; assay: Cytotoxicity against human SF295 cells after 48 hrs by SRB assay; conditions: SF-295, 48 h; procedure, shortened: as §1
[24] = system: HCC 2998; assay: Cytotoxicity against human HCC2998 cells after 48 hrs by SRB assay; conditions: HCC 2998, 48 h; procedure, shortened: as §2
[25] = system: COLO 205; assay: Cytotoxicity against human COLO205 cells after 48 hrs by SRB assay; conditions: COLO 205, 48 h; procedure, shortened: as §2
[26] = system: T47D; assay: Cytotoxicity against human T47D cells after 48 hrs by SRB assay; procedure, shortened: as §3
[27] = system: HOP-62; assay: Cytotoxicity against human HOP62 cells after 48 hrs by SRB assay; conditions: HOP-62, 48 h; procedure, shortened: as §2
[28] = system: MDA-MB-231; assay: Cytotoxicity against human MDA-MB-231 cells after 48 hrs by SRB assay; conditions: MDA-MB-231, 48 h; procedure, shortened: as §1
[29] = system: LOX IMVI; assay: Cytotoxicity against human LOXIMVI cells after 48 hrs by SRB assay; conditions: for CC50: read-out: LC50 (the source's name); procedure, shortened: as §2
[30] = system: RXF 393; assay: Cytotoxicity against human RXF393 cells after 48 hrs by SRB assay; conditions: RXF 393, 48 h; procedure, shortened: as §1
[31] = system: TK-10; assay: Cytotoxicity against human TK10 cells after 48 hrs by SRB assay; conditions: TK-10, 48 h; procedure, shortened: as §3

## CC(C)Sc1cc2c(c3nsnc13)C(=O)c1ccccc1C2=O
[1]
  GI50: 2.9 µM
  LC50: 36.9 µM
  TGI: 12.6 µM
[2]
  GI50: 2.02 µM
  LC50 (concentration killing 50% of cells): 40.5 µM
  TGI: 8.33 µM
[3]
  GI50: 0.49 µM
  TGI: 2.37 µM
  CC50: 9.85 µM
[4]
  GI50: 2.43 µM
  LC50 (concentration killing 50% of cells): 51.4 µM
  TGI: 7.94 µM
[5]
  GI50: 0.26 µM
  LC50: 14.3 µM
  TGI: 1.35 µM
[6]
  GI50: 0.96 µM
  LC50: 9.18 µM
  TGI: 3.01 µM
[7]
  GI50: 1.16 µM
  LC50: 11.9 µM
  TGI: 3.56 µM
[8]
  GI50: 0.66 µM
  TGI: 2.41 µM
  CC50: 7.09 µM
[9]
  GI50: 2.75 µM
  LC50 (concentration killing 50% of cells): 34.9 µM
  TGI: 8.14 µM
[10]
  GI50: 0.52 µM
  LC50 (concentration killing 50% of cells): > 100 µM
  TGI: 3.2 µM
[11]
  GI50: 1.71 µM
  LC50 (concentration killing 50% of cells): 8.42 µM
  TGI: 3.8 µM
[12]
  GI50: 0.31 µM
  LC50: 7.46 µM
  TGI: 1.19 µM
[13]
  GI50: 1.81 µM
[14]
  GI50: 1.12 µM
  LC50: 5.03 µM
  TGI: 2.38 µM
[15]
  GI50: 12.2 µM
  LC50: 92.7 µM
  TGI: 33.6 µM
[16]
  GI50: 1.73 µM
  LC50: 7.14 µM
  TGI: 3.51 µM
[17]
  GI50: 1.25 µM
  LC50: 8.5 µM
  TGI: 3.26 µM
[18]
  GI50: 1.12 µM
[19]
  GI50: 1.09 µM
[20]
  GI50: 3.19 µM
  LC50 (concentration killing 50% of cells): 41.1 µM
  TGI: 11.3 µM
[21]
  GI50: 0.18 µM
  LC50: > 100 µM
  TGI: 0.49 µM
[22]
  GI50: 1.62 µM
  LC50: > 100 µM
  TGI: 6.27 µM
[23]
  GI50: 1.88 µM
  LC50: 9.83 µM
  TGI: 4.3 µM
[24]
  GI50: 3.46 µM
  LC50: 34.9 µM
  TGI: 11.1 µM
[25]
  GI50: 13.3 µM
  LC50: 51 µM
  TGI: 20.6 µM
[26]
  GI50: 0.38 µM
  LC50 (concentration killing 50% of cells): 9.11 µM
  TGI: 2.15 µM
[27]
  GI50: 2.1 µM
  LC50: 24.2 µM
  TGI: 6.53 µM
[28]
  GI50: 0.29 µM
  LC50 (concentration killing 50% of cells): 4.9 µM
  TGI: 1.41 µM
[29]
  GI50: 0.34 µM
  TGI: 1.31 µM
  CC50: 4.73 µM
[30]
  GI50: 1.77 µM
  LC50 (concentration killing 50% of cells): 16.9 µM
  TGI: 4.83 µM
[31]
  GI50: 5.68 µM
  LC50 (concentration killing 50% of cells): 87.6 µM
  TGI: 18 µM

## O=C1c2ccccc2C(=O)c2c1cc(Sc1cccc(Cl)c1)c1nsnc21
[1]
  GI50: 3.97 µM
  LC50: 34.8 µM
  TGI: 12.1 µM
[2]
  GI50: 4.29 µM
  LC50 (concentration killing 50% of cells): 75.8 µM
  TGI: 18.9 µM
[3]
  GI50: 0.59 µM
  TGI: 2.26 µM
  CC50: 6.81 µM
[4]
  GI50: 6.66 µM
  LC50 (concentration killing 50% of cells): 73.6 µM
  TGI: 24.4 µM
[5]
  GI50: 2.41 µM
  LC50: > 100 µM
  TGI: 7.27 µM
[6]
  GI50: 2.07 µM
  LC50: 26.7 µM
  TGI: 5.37 µM
[7]
  GI50: 1.78 µM
  LC50: 9.73 µM
  TGI: 4.16 µM
[8]
  GI50: 1.05 µM
  TGI: 2.58 µM
  CC50: 6.35 µM
[9]
  GI50: 2.91 µM
  LC50 (concentration killing 50% of cells): 31.1 µM
  TGI: 8.97 µM
[10]
  GI50: 0.5 µM
  LC50 (concentration killing 50% of cells): > 100 µM
  TGI: 4.59 µM
[11]
  GI50: 1.3 µM
  LC50 (concentration killing 50% of cells): 8.78 µM
  TGI: 3.37 µM
[12]
  GI50: 2 µM
  LC50: > 100 µM
  TGI: 8.09 µM
[13]
  GI50: 5.84 µM
[14]
  GI50: 1.98 µM
  LC50: 6.85 µM
  TGI: 3.68 µM
[15]
  GI50: 20.1 µM
  LC50: 100 µM
  TGI: 66.7 µM
[16]
  GI50: 2.19 µM
  LC50: 7.55 µM
  TGI: 4.07 µM
[17]
  GI50: 1.62 µM
  LC50: 6.63 µM
  TGI: 3.27 µM
[18]
  GI50: 1.56 µM
[19]
  GI50: 1.52 µM
[20]
  GI50: 12 µM
  LC50 (concentration killing 50% of cells): 65.7 µM
  TGI: 28 µM
[21]
  GI50: 0.64 µM
  LC50: > 100 µM
  TGI: 3.27 µM
[22]
  GI50: 1.97 µM
  LC50: > 100 µM
  TGI: 6.55 µM
[23]
  GI50: 7.84 µM
  LC50: 57.9 µM
  TGI: 22.9 µM
[24]
  GI50: 16.2 µM
  LC50: 62.1 µM
  TGI: 31.7 µM
[25]
  GI50: 20 µM
  LC50: 61.3 µM
  TGI: 35 µM
[26]
  GI50: 1.29 µM
  LC50 (concentration killing 50% of cells): 8.72 µM
  TGI: 3.35 µM
[27]
  GI50: 1.85 µM
  LC50: 8.81 µM
  TGI: 4.04 µM
[28]
  GI50: 0.37 µM
  LC50 (concentration killing 50% of cells): 31.6 µM
  TGI: 4.1 µM
[29]
  GI50: 0.54 µM
  TGI: 2.08 µM
  CC50: 5.73 µM
[30]
  GI50: 2.15 µM
  LC50 (concentration killing 50% of cells): 10.9 µM
  TGI: 4.7 µM
[31]
  GI50: 5.31 µM
  LC50 (concentration killing 50% of cells): 39.9 µM
  TGI: 14.8 µM

Reference: ChEMBL document CHEMBL3621107, “Ring fusion strategy for synthesis and lead optimization of sulfur-substituted anthra[1,2-c][1,2,5]thiadiazole-6,11-dione derivatives as promising scaffold of antitumor agents” (Eur J Med Chem, 2015)
